Test [1] relates to P388. Nature of the test: In vivo antineoplastic activity of mitomycin C sample run concurrently against P388 leukemia screen (optimal dosage). The format is functional, Mus musculus. The method in brief: (§1)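 Murine P388 lymphocytic leukemia screen, with tumor implanted ip and drug given ip. Response is %T/C = (median survival of treated / median survival of control) × 100, reported at the optimal dose per dose in mg/kg. Mitomycin C was run concurrently. MED is the lowest mg/kg per dose that reaches the criterion %T/C.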

Test [2] concerns P388. Put plainly: In vivo antineoplastic activity against P388 leukemia. It is filed as functional, Mus musculus. Summed up:
as §1

Test [3] deals with P388. Nature of the test: In vivo antineoplastic activity against P388 leukemia screen inoculated intraperitoneally expressed as minimum effective dose. It is filed as functional. The conditions noted are these: Mus musculus, P388, ip; read-out: MED. The method in brief:
as §1

Test [4] has as its system B16. Put plainly: In vivo antineoplastic activity against B16 melanoma screen inoculated subcutaneously. Value in parenthesis indicates the optimal dosage.
The subject of test [5] is B16. Put plainly: In vivo antineoplastic activity against B16 melanoma screen inoculated subcutaneously expressed as minimum effective dose.
In test [6] the test system is B16. Nature of the test: In vivo antineoplastic activity of mitomycin C sample run concurrently against B16 melanoma screen (optimal dosage). The format is functional, Mus musculus. Summed up:
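Murine B16 melanoma test, with tumor implanted sc and treatment given iv. Activity is %T/C = (median survival of treated / median survival of untreated control) × 100, reported at the optimal dose in mg/kg per dose. A mitomycin C sample was run alongside. MED is the minimum mg/kg per dose meeting the activity criterion for %T/C.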

The subject of test [7] is B16. Nature of the test: In vivo antineoplastic activity against B16 melanoma screen inoculated intraperitoneally expressed as minimum effective dose. It is filed as functional, Mus musculus.
Test [8] concerns B16. Nature of the test: In vivo antineoplastic activity against B16 melanoma screen inoculated intraperitoneally. Value in parenthesis indicates the optimal dosage. The format is functional, Mus musculus.

Bounds are passed on as bounds.

In the case of `CO[C@@]12[C@H](COC(N)=O)C3=C(C(=O)C(C)=C(N)C3=O)N1C[C@H]1[C@H]2N1/C(S)=N\c1ccccc1`, the T/C in test [1] was determined as 200%; in test [2], 127%. For the same compound, the minimal effective dose in test [3] came to 2.56 mg/kg.

Regarding `COC(=O)N1[C@H]2CN3C4=C(C(=O)C(N)=C(C)C4=O)[C@@H](COC(N)=O)[C@@]3(OC)[C@@H]21`, the T/C was found to be 165% in test [4], 275% in test [1], 194% in test [2] and 147% in test [6]. In test [5], this compound came in with an MED of 6.4. The minimal effective dose in test [3] amounted to 3.2 mg/kg.

Regarding `CO[C@@]12[C@H](COC(N)=O)C3=C(C(=O)C(C)=C(N)C3=O)N1C[C@H]1[C@H]2N1C(=O)Nc1ccccc1`, the T/C came to 142% in test [1] and 116% in test [2].

For `CO[C@@]12[C@H](COC(N)=O)C3=C(C(=O)C(C)=C(N)C3=O)N1C[C@H]1[C@H]2N1C(=O)Sc1ccccc1`, the T/C in test [4] turned out to be 156%; in test [1], 275%; in test [2], 200%; in test [6], 147%. The same compound returned an MED in test [5] of 1.6. In addition, in test [3], the minimal effective dose came to 1.6 mg/kg.

For `CNC(=S)N1[C@H]2CN3C4=C(C(=O)C(N)=C(C)C4=O)[C@@H](COC(N)=O)[C@@]3(OC)[C@@H]21`, the T/C worked out at 152% in test [1] and 95% in test [2].

Regarding `CO[C@@]12[C@H](COC(N)=O)C3=C(C(=O)C(C)=C(N)C3=O)N1C[C@H]1[C@H]2N1C(=O)SC`, the results for the T/C in test [1] and in test [2] were 142% and 132%, respectively. Further, the minimal effective dose in test [3] was 12.8 mg/kg.

With `CO[C@@]12[C@H](COC(N)=O)C3=C(C(=O)C(C)=C(N)C3=O)N1C[C@H]1[C@H]2N1C(=S)Sc1ccccc1`, the T/C was found to be 172% in test [1] and 167% in test [2]. The minimal effective dose in test [3] was 12.8 mg/kg.

Compound `CO[C@@]12[C@H](COC(N)=O)C3=C(C(=O)C(C)=C(N)C3=O)N1C[C@H]1[C@H]2N1C(=O)Oc1ccccc1` yielded an MED in test [7] of 3.2. The T/C came to 275% in test [1], 194% in test [2], 165% in test [8] and 147% in test [6]. Also, the minimal effective dose in test [3] stood at 1.6 mg/kg.

On to `CO[C@@]12[C@H](COC(N)=O)C3=C(C(=O)C(C)=C(N)C3=O)N1C[C@H]1[C@H]2N1C(=S)SC`, for which the T/C in test [1] is recorded as >333%; in test [2], 122%.

`CNC(=O)N1[C@H]2CN3C4=C(C(=O)C(N)=C(C)C4=O)[C@@H](COC(N)=O)[C@@]3(OC)[C@@H]21`: the T/C in test [1] was 142%; in test [2], 121%.

With `CO[C@@]12[C@H](COC(N)=O)C3=C(C(=O)C(C)=C(N)C3=O)N1C[C@H]1[C@H]2N1C(=S)Oc1ccccc1`, the values for the T/C in test [1] and in test [2] were 152% and 162%, respectively. Further, the minimal effective dose in test [3] is 51.2 mg/kg.

For the origin of these results see ChEMBL document CHEMBL1123610, “Synthesis and antineoplastic activity of 1a-formyl and 1a-thioformyl derivatives of mitomycin C and 2-methylaziridine” (1987).
